Target: T1, Bifunctional dihydrofolate reductase-thymidylate synthase (Plasmodium falciparum K1, UniProt P13922, A16V/S108T)
Assay: Evaluated for inhibition constant (Ki mut) against A16V+S108T Mutant dihydrofolate reductase of Plasmodium falciparum

T1 sequence (P13922 whole entry, looked up, stated change not applied): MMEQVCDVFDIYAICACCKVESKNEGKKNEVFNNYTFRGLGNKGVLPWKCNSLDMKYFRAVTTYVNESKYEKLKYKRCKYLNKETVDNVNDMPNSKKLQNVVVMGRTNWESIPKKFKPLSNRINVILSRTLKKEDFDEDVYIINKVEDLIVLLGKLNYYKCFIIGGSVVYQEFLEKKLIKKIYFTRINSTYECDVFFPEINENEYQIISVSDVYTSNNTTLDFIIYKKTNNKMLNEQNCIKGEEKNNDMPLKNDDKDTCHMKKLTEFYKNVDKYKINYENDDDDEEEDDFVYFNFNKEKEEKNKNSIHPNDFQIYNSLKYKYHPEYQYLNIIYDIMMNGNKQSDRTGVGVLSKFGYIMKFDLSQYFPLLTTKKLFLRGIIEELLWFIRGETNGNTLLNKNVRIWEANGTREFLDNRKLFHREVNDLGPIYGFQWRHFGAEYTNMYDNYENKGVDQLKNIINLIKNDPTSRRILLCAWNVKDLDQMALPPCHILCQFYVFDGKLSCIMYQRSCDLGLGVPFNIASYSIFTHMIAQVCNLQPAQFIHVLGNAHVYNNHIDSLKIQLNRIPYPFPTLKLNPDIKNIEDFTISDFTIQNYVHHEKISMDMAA

Structure (SMILES)	Ki [nM]
CCCC1N=C(N)N=C(N)N1c1ccc(Br)cc1 (stereo not drawn)	127
NC1=NC(c2ccccc2)N(c2cccc(Cl)c2)C(N)=N1 (stereo not drawn)	10
CCCC1N=C(N)N=C(N)N1c1ccc(Cl)cc1 (stereo not drawn)	107
CCCCC1N=C(N)N=C(N)N1c1ccc(Cl)cc1 (stereo not drawn)	167
NC1=NC(c2ccccc2)N(c2ccc(Cl)cc2)C(N)=N1 (stereo not drawn)	49
NC1=NC(c2ccccc2)N(c2ccc(Br)cc2)C(N)=N1 (stereo not drawn)	90
Cc1ccc(N2C(N)=NC(N)=NC2c2ccccc2)cc1 (stereo not drawn)	170
NC1=NCN(c2ccc(Cl)cc2)C(N)=N1	646

Target: T1, Bifunctional dihydrofolate reductase-thymidylate synthase
Assay: Inhibition constant (Ki mut) against A16V+S108T Mutant DHFRs of Plasmodium falciparum

Structure (SMILES)	Ki [nM]
CCC1N=C(N)N=C(N)N1c1ccc(C)cc1 (stereo not drawn)	128
CC1(C)N=C(N)N=C(N)N1c1ccc(Cl)c(Cl)c1 [CHLORCYCLOGUANIL]	131
CCC1N=C(N)N=C(N)N1c1ccc(Cl)cc1 (stereo not drawn)	189
NC1=NCN(c2ccc(F)cc2)C(N)=N1	469
CC(C)C1N=C(N)N=C(N)N1c1ccc(Br)cc1 (stereo not drawn)	1200
CC1N=C(N)N=C(N)N1c1ccc(Br)cc1 (stereo not drawn)	202
CC(C)C1N=C(N)N=C(N)N1c1ccc(Cl)cc1 (stereo not drawn)	1540

Target: Bifunctional dihydrofolate reductase-thymidylate synthase (Plasmodium falciparum K1) (UniProt P13922)
Sequence (P13922 whole entry, looked up): as the sequence (P13922 whole entry, looked up, stated change not applied) above
Assay: Evaluated for activity of compound relative to Cycloguanil

Structure (SMILES)	Relative activity
CCC1N=C(N)N=C(N)N1c1ccc(C)cc1 (stereo not drawn)	0.1
CC1(C)N=C(N)N=C(N)N1c1ccc(Cl)c(Cl)c1 [CHLORCYCLOGUANIL]	0.1
CCC1N=C(N)N=C(N)N1c1ccc(Cl)cc1 (stereo not drawn)	0.14
CCCC1N=C(N)N=C(N)N1c1ccc(Br)cc1 (stereo not drawn)	0.1
NC1=NC(c2ccccc2)N(c2cccc(Cl)c2)C(N)=N1 (stereo not drawn)	0.008
NC1=NCN(c2ccc(F)cc2)C(N)=N1	0.4
CC(C)C1N=C(N)N=C(N)N1c1ccc(Br)cc1 (stereo not drawn)	0.9
CC1N=C(N)N=C(N)N1c1ccc(Br)cc1 (stereo not drawn)	0.15
CC(C)C1N=C(N)N=C(N)N1c1ccc(Cl)cc1 (stereo not drawn)	1.2
CCCC1N=C(N)N=C(N)N1c1ccc(Cl)cc1 (stereo not drawn)	0.08
CCCCC1N=C(N)N=C(N)N1c1ccc(Cl)cc1 (stereo not drawn)	0.1
NC1=NC(c2ccccc2)N(c2ccc(Cl)cc2)C(N)=N1 (stereo not drawn)	0.04
NC1=NC(c2ccccc2)N(c2ccc(Br)cc2)C(N)=N1 (stereo not drawn)	0.07
Cc1ccc(N2C(N)=NC(N)=NC2c2ccccc2)cc1 (stereo not drawn)	0.13
NC1=NCN(c2ccc(Cl)cc2)C(N)=N1	0.5

Test system: Plasmodium falciparum
Assay: Growth inhibition (IC50) against Plasmodium falciparum wild-type TM4/8.2
Assay type: functional, organism-based
Method in brief: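 TM4/8.2 clone (wild-type DHFR) grown in human erythrocytes, RPMI 1640 with 25 mM HEPES pH 7.4, 0.2% NaHCO3, gentamicin, 10% human serum, 37 °C, 3% CO2. Drug from DMSO (final 0.1%), 1.5% cell suspension at 1-2% parasitemia; [3H]-hypoxanthine added after 24 h, a further 18-24 h incubation. IC50 from sigmoidal incorporation-versus-concentration curve.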

Structure (SMILES)	IC50 [nM]
CCC1N=C(N)N=C(N)N1c1ccc(C)cc1 (stereo not drawn)	273
CC1(C)N=C(N)N=C(N)N1c1ccc(Cl)c(Cl)c1 [CHLORCYCLOGUANIL]	4
CCC1N=C(N)N=C(N)N1c1ccc(Cl)cc1 (stereo not drawn)	40
CCCC1N=C(N)N=C(N)N1c1ccc(Br)cc1 (stereo not drawn)	63
NC1=NC(c2ccccc2)N(c2cccc(Cl)c2)C(N)=N1 (stereo not drawn)	455
NC1=NCN(c2ccc(F)cc2)C(N)=N1	9660
CC(C)C1N=C(N)N=C(N)N1c1ccc(Br)cc1 (stereo not drawn)	638
CC1N=C(N)N=C(N)N1c1ccc(Br)cc1 (stereo not drawn)	132
CC(C)C1N=C(N)N=C(N)N1c1ccc(Cl)cc1 (stereo not drawn)	2910
CCCC1N=C(N)N=C(N)N1c1ccc(Cl)cc1 (stereo not drawn)	65
CCCCC1N=C(N)N=C(N)N1c1ccc(Cl)cc1 (stereo not drawn)	111
NC1=NC(c2ccccc2)N(c2ccc(Cl)cc2)C(N)=N1 (stereo not drawn)	27
NC1=NC(c2ccccc2)N(c2ccc(Br)cc2)C(N)=N1 (stereo not drawn)	47
Cc1ccc(N2C(N)=NC(N)=NC2c2ccccc2)cc1 (stereo not drawn)	136
NC1=NCN(c2ccc(Cl)cc2)C(N)=N1	952

Test system: Plasmodium falciparum
Assay: Growth inhibition IC50 against Plasmodium falciparum mutant T9/94
Assay type: functional, organism-based
Method in brief: (§1)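 Parasites kept in human erythrocytes in RPMI 1640 with 25 mM HEPES pH 7.4, 0.2% NaHCO3, gentamicin and 10% human serum, at 37 °C under 3% CO2. Clones used were TM4/8.2 (wild-type DHFR) and T9/94 RC17 (A16V+S108T). Drug dilutions were made from DMSO stocks, final DMSO 0.1%, and added to a 1.5% cell suspension at 1-2% parasitemia. After 24 h, 0.25 µCi [3H]-hypoxanthine was added for a further 18-24 h, then scintillation counting. IC50 taken from a sigmoidal curve.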

Structure (SMILES)	IC50 [nM]
CC1(C)N=C(N)N=C(N)N1c1ccc(Cl)c(Cl)c1 [CHLORCYCLOGUANIL]	307

Test system: Plasmodium falciparum
Assay: Inhibition of Plasmodium falciparum T9/94 mutant
Assay type: functional, organism-based
Method in brief: as §1

Structure (SMILES)	IC50 [nM]
CCC1N=C(N)N=C(N)N1c1ccc(C)cc1 (stereo not drawn)	517
CCC1N=C(N)N=C(N)N1c1ccc(Cl)cc1 (stereo not drawn)	486
CCCC1N=C(N)N=C(N)N1c1ccc(Br)cc1 (stereo not drawn)	250
NC1=NC(c2ccccc2)N(c2cccc(Cl)c2)C(N)=N1 (stereo not drawn)	24
NC1=NCN(c2ccc(F)cc2)C(N)=N1	312
CC(C)C1N=C(N)N=C(N)N1c1ccc(Br)cc1 (stereo not drawn)	725
CC1N=C(N)N=C(N)N1c1ccc(Br)cc1 (stereo not drawn)	277
CC(C)C1N=C(N)N=C(N)N1c1ccc(Cl)cc1 (stereo not drawn)	2820
CCCC1N=C(N)N=C(N)N1c1ccc(Cl)cc1 (stereo not drawn)	365
CCCCC1N=C(N)N=C(N)N1c1ccc(Cl)cc1 (stereo not drawn)	250
NC1=NC(c2ccccc2)N(c2ccc(Cl)cc2)C(N)=N1 (stereo not drawn)	44
NC1=NC(c2ccccc2)N(c2ccc(Br)cc2)C(N)=N1 (stereo not drawn)	180
Cc1ccc(N2C(N)=NC(N)=NC2c2ccccc2)cc1 (stereo not drawn)	39
NC1=NCN(c2ccc(Cl)cc2)C(N)=N1	313

Target: Bifunctional dihydrofolate reductase-thymidylate synthase (Plasmodium falciparum K1) (UniProt P13922)
Assay: Evaluated for activity of relative to Cycloguanil

Structure (SMILES)	Relative activity
CCC1N=C(N)N=C(N)N1c1ccc(C)cc1 (stereo not drawn)	3.9
CC1(C)N=C(N)N=C(N)N1c1ccc(Cl)c(Cl)c1 [CHLORCYCLOGUANIL]	0.73
CCC1N=C(N)N=C(N)N1c1ccc(Cl)cc1 (stereo not drawn)	2.4
CCCC1N=C(N)N=C(N)N1c1ccc(Br)cc1 (stereo not drawn)	1.7
NC1=NC(c2ccccc2)N(c2cccc(Cl)c2)C(N)=N1 (stereo not drawn)	7.8
NC1=NCN(c2ccc(F)cc2)C(N)=N1	180
CC(C)C1N=C(N)N=C(N)N1c1ccc(Br)cc1 (stereo not drawn)	20
CC1N=C(N)N=C(N)N1c1ccc(Br)cc1 (stereo not drawn)	3.8
CC(C)C1N=C(N)N=C(N)N1c1ccc(Cl)cc1 (stereo not drawn)	40.3
CCCC1N=C(N)N=C(N)N1c1ccc(Cl)cc1 (stereo not drawn)	3.1
CCCCC1N=C(N)N=C(N)N1c1ccc(Cl)cc1 (stereo not drawn)	2.5
NC1=NC(c2ccccc2)N(c2ccc(Cl)cc2)C(N)=N1 (stereo not drawn)	3
NC1=NC(c2ccccc2)N(c2ccc(Br)cc2)C(N)=N1 (stereo not drawn)	1.9
Cc1ccc(N2C(N)=NC(N)=NC2c2ccccc2)cc1 (stereo not drawn)	5.1
NC1=NCN(c2ccc(Cl)cc2)C(N)=N1	16

Target: Bifunctional dihydrofolate reductase-thymidylate synthase (Plasmodium falciparum K1) (UniProt P13922)
Assay: Selectivity ratio of growth inhibition against Plasmodium falciparum TM4/8.2(wild-type) and T9/94(mutant)
Assay type: functional

Structure (SMILES)	IC50 ratio
CCC1N=C(N)N=C(N)N1c1ccc(C)cc1 (stereo not drawn)	1.89
CC1(C)N=C(N)N=C(N)N1c1ccc(Cl)c(Cl)c1 [CHLORCYCLOGUANIL]	76.8
CCC1N=C(N)N=C(N)N1c1ccc(Cl)cc1 (stereo not drawn)	12.2
CCCC1N=C(N)N=C(N)N1c1ccc(Br)cc1 (stereo not drawn)	3.97
NC1=NC(c2ccccc2)N(c2cccc(Cl)c2)C(N)=N1 (stereo not drawn)	0.05
NC1=NCN(c2ccc(F)cc2)C(N)=N1	0.03
CC(C)C1N=C(N)N=C(N)N1c1ccc(Br)cc1 (stereo not drawn)	1.14
CC1N=C(N)N=C(N)N1c1ccc(Br)cc1 (stereo not drawn)	2.1
CC(C)C1N=C(N)N=C(N)N1c1ccc(Cl)cc1 (stereo not drawn)	0.97
CCCC1N=C(N)N=C(N)N1c1ccc(Cl)cc1 (stereo not drawn)	5.62
NC1=NC(c2ccccc2)N(c2ccc(Br)cc2)C(N)=N1 (stereo not drawn)	3.86
Cc1ccc(N2C(N)=NC(N)=NC2c2ccccc2)cc1 (stereo not drawn)	0.29
NC1=NCN(c2ccc(Cl)cc2)C(N)=N1	0.33

Test system: not listed separately
Assay: Selectivity ratio of growth inhibition values of wild-type (TM4/8.2) and mutant (T9/94) clones of Plasmodium falciparum
Method in brief: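 Clones TM4/8.2 (wild-type DHFR) and T9/94 RC17 (A16V+S108T) grown in human erythrocytes in RPMI 1640 with 25 mM HEPES pH 7.4 and 10% human serum, 37 °C, 3% CO2. 1.5% cell suspension at 1-2% parasitemia with drug in 0.1% DMSO final for 24 h, then [3H]-hypoxanthine 18-24 h. IC50 taken from sigmoidal curves; ratio is T9/94 IC50 over TM4 IC50.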

Structure (SMILES)	IC50 ratio
CCCCC1N=C(N)N=C(N)N1c1ccc(Cl)cc1 (stereo not drawn)	2.25

Target: Bifunctional dihydrofolate reductase-thymidylate synthase (Plasmodium falciparum K1) (UniProt P13922)
Assay: Ratio of inhibitory constant of mutant by wild-type DHFRs of Plasmodium falciparum

Structure (SMILES)	Ratio
CCC1N=C(N)N=C(N)N1c1ccc(C)cc1 (stereo not drawn)	22
CC1(C)N=C(N)N=C(N)N1c1ccc(Cl)c(Cl)c1 [CHLORCYCLOGUANIL]	119
CCC1N=C(N)N=C(N)N1c1ccc(Cl)cc1 (stereo not drawn)	52
CCCC1N=C(N)N=C(N)N1c1ccc(Br)cc1 (stereo not drawn)	49
NC1=NC(c2ccccc2)N(c2cccc(Cl)c2)C(N)=N1 (stereo not drawn)	0.9
NC1=NCN(c2ccc(F)cc2)C(N)=N1	1.7
CC(C)C1N=C(N)N=C(N)N1c1ccc(Br)cc1 (stereo not drawn)	40
CC1N=C(N)N=C(N)N1c1ccc(Br)cc1 (stereo not drawn)	35
CC(C)C1N=C(N)N=C(N)N1c1ccc(Cl)cc1 (stereo not drawn)	25
CCCC1N=C(N)N=C(N)N1c1ccc(Cl)cc1 (stereo not drawn)	23
CCCCC1N=C(N)N=C(N)N1c1ccc(Cl)cc1 (stereo not drawn)	45
NC1=NC(c2ccccc2)N(c2ccc(Br)cc2)C(N)=N1 (stereo not drawn)	31
Cc1ccc(N2C(N)=NC(N)=NC2c2ccccc2)cc1 (stereo not drawn)	22
NC1=NCN(c2ccc(Cl)cc2)C(N)=N1	26

Source: ChEMBL document CHEMBL1133696, “Development of a lead inhibitor for the A16V+S108T mutant of dihydrofolate reductase from the cycloguanil-resistant strain (T9/94) of Plasmodium falciparum” (J Med Chem, 2000)
